Assay results taken from ChEMBL document CHEMBL4351026, “Antifungal activity, mode of action variability, and subcellular distribution of coumarin-based antifungal azoles” (Eur J Med Chem, 2019).
≈ marks a conversion by molar mass, not a printed value. Calls of active or inactive are those of the source. No cut-off for these calls is given here.

Key:
HEK-293T [1] = experiment: (§1) Cytotoxicity against human HEK293T cells assessed as reduction in cell viability at 5 to 50 uM incubated for 24 hrs by XTT assay relative to control; assay type: cell-based; details: hek-293t, 24 h, 50 µM
How it was run: (§2)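 HEK-293T cells were grown in DMEM with 10% FBS, 1% NEAA, 1% pyruvate and pen-strep-nystatin at 37 °C and 5% CO2. 7000 cells/well were seeded on poly-D-lysine-coated wells. After 24 h the medium was renewed and compounds were added at 5–50 µM from 1 mM stocks in 10% DMSO/0.3% Tween/PBS. After 24 h, XTT was added for 2 h at 37 °C, with absorbance read at 475 nm (reference 660 nm).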

[2] = test system: Meyerozyma guilliermondii; experiment: Antifungal activity against Candida guilliermondii T-47 assessed as reduction in fungal cell growth incubated for 24 hrs by MTT based broth double dilution method; assay type: functional; details: T-47, 24 h
How it was run: (§3)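 Broth double-dilution in Casitone broth. Starter cultures were grown 24 or 48 h at 37 °C, 5% CO₂, diluted 1:100, and added to serial two-fold dilutions at 64 to 0.007 µg/mL. Final inoculum was 5 x 10^4 to 5 x 10^5 CFU/mL; DMSO was 0.0012–1.3%. Plates were incubated at 37 °C, 5% CO₂, then MTT was added for 2 h. MIC followed CLSI M27-A3. Triplicates, two independent experiments.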

Candida albicans [3] = experiment: Antifungal activity against Candida albicans ATCC 90028 assessed as reduction in fungal cell growth incubated for 24 hrs by MTT based broth double dilution method; assay type: functional; details: ATCC 90028, 24 h; how it was run: as §3
Nakaseomyces glabratus [4] = experiment: Antifungal activity against Candida glabrata 192 assessed as reduction in fungal cell growth incubated for 48 hrs by MTT based broth double dilution method; assay type: functional; details: Nakaseomyces glabratus, 192, 48 h; how it was run: as §3
Candida parapsilosis [5] = experiment: Antifungal activity against Candida parapsilosis ATCC 90018 assessed as reduction in fungal cell growth incubated for 24 hrs by MTT based broth double dilution method; assay type: functional; details: Lodderomyces parapsilosis, ATCC 90018, 24 h; how it was run: as §3
[6] = Cytotoxicity against human HepG2 cells assessed as reduction in cell viability at 5 to 50 uM incubated for 24 hrs by XTT assay relative to control; assay type: cell-based; details: read-out: INH
How it was run: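 HepG2 cells were maintained in RPMI with 15% FBS, 1% NEAA, 1% pyruvate and pen-strep-nystatin at 37 °C and 5% CO2. 4000 cells/well were plated on poly-D-lysine coating and given fresh medium after 24 h. Compounds were dosed at 5–50 µM from 1 mM stocks in 10% DMSO/0.3% Tween/PBS and incubated 24 h. Viability was read by XTT (2 h, 37 °C) at 475 nm against 660 nm.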

Candida dubliniensis = experiment: Antifungal activity against Candida dubliniensis T-99 assessed as reduction in fungal cell growth incubated for 24 hrs by MTT based broth double dilution method; assay type: functional; details: T-99, 24 h; how it was run: as §3
Candida albicans [7] = experiment: Antifungal activity against Candida albicans SN152 assessed as reduction in fungal cell growth incubated for 24 hrs by MTT based broth double dilution method; assay type: functional; details: SN152, 24 h; how it was run: as §3
Nakaseomyces glabratus [8] = experiment: Antifungal activity against Candida glabrata 192 assessed as reduction in fungal cell growth incubated for 24 hrs by MTT based broth double dilution method; assay type: functional; details: Nakaseomyces glabratus, 192, 24 h; how it was run: as §3
Nakaseomyces glabratus [9] = experiment: Antifungal activity against Candida glabrata ATCC 66032 assessed as reduction in fungal cell growth incubated for 48 hrs by MTT based broth double dilution method; assay type: functional; details: ATCC 66032, 48 h; how it was run: as §3
Candida albicans [10] = experiment: Antifungal activity against Candida albicans SN152 assessed as zone inhibition at 25 ug incubated for 24 hrs by disk diffusion method; assay type: functional, organism-based
How it was run: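 Strains were streaked on YPD agar and grown at 30 °C: 24 h for parental SN152, 48 h for the erg11ΔΔ erg3ΔΔ mutant. Colonies were suspended in PBS and adjusted to OD 0.02 (SN152) or 0.03 (mutant), then spread on Casitone plates. A 6-mm disk loaded with 25 µg compound was placed centrally. Plates were incubated at 30 °C and photographed after 24 h.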

Candida albicans [11] = experiment: Antifungal activity against Candida albicans ATCC 90028 assessed as reduction in fungal cell growth incubated for 48 hrs by MTT based broth double dilution method; assay type: functional; details: ATCC 90028, 48 h; how it was run: as §3
Nakaseomyces glabratus [12] = experiment: Antifungal activity against Candida glabrata ATCC 2001 assessed as reduction in fungal cell growth incubated for 24 hrs by MTT based broth double dilution method; assay type: functional; details: ATCC 2001, 24 h; how it was run: as §3
Candida albicans [13] = experiment: Antifungal activity against Candida albicans P-87 assessed as reduction in fungal cell growth incubated for 24 hrs by MTT based broth double dilution method; assay type: functional; details: P-87, 24 h; how it was run: as §3
Candida albicans [14] = experiment: Antifungal activity against ERG11/ERG3 knocked out Candida albicans SN152 assessed as zone of inhibition at 25 ug […] by disk diffusion method; assay type: functional, organism-based
Nakaseomyces glabratus [15] = experiment: Antifungal activity against Candida glabrata ATCC 66032 assessed as reduction in fungal cell growth incubated for 24 hrs by MTT based broth double dilution method; assay type: functional; details: ATCC 66032, 24 h; how it was run: as §3
Candida parapsilosis [16] = experiment: Antifungal activity against Candida parapsilosis ATCC 22019 assessed as reduction in fungal cell growth incubated for 24 hrs by MTT based broth double dilution method; assay type: functional; details: Lodderomyces parapsilosis, ATCC 22019, 24 h; how it was run: as §3
Candida albicans [17] = experiment: Antifungal activity against Candida albicans SN152 assessed as reduction in fungal cell growth incubated for 48 hrs by MTT based broth double dilution method; assay type: functional; details: SN152, 48 h; how it was run: as §3
[18] = as §1; assay type: cell-based, HEK-293T; details: HEK293T cells, read-out: INH; how it was run: as §2
HepG2 = experiment: Cytotoxicity against human HepG2 cells assessed as reduction in cell viability at 5 to 50 uM incubated for 24 hrs by XTT assay; assay type: cell-based; details: hepg2, 24 h
How it was run: (§4)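 HEK-293T were grown in DMEM with 10% FBS; HepG2 in RPMI with 15% FBS; both at 37 °C, 5% CO₂. Cells (4000 HepG2 or 7000 HEK-293T per well) were seeded on poly-D-lysine wells. After 24 h the medium was renewed and compounds added at 5–50 µM from 1 mM stocks in 10% DMSO/0.3% Tween/PBS. After 24 h more, XTT was added for 2 h at 37 °C; absorbance was read at 475 nm against 660 nm reference.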

Cytochrome P450 3A4 = Cytochrome P450 3A4 (Homo sapiens, UniProt P08684); experiment: Inhibition of recombinant human CYP3A4 using Luciferin-PPXE as substrate preincubated for 10 mins followed by NADPH addition measured after 15 mins by luminometric method; assay type: ADME
Cytochrome P450 3A4, sequence (P08684 whole entry): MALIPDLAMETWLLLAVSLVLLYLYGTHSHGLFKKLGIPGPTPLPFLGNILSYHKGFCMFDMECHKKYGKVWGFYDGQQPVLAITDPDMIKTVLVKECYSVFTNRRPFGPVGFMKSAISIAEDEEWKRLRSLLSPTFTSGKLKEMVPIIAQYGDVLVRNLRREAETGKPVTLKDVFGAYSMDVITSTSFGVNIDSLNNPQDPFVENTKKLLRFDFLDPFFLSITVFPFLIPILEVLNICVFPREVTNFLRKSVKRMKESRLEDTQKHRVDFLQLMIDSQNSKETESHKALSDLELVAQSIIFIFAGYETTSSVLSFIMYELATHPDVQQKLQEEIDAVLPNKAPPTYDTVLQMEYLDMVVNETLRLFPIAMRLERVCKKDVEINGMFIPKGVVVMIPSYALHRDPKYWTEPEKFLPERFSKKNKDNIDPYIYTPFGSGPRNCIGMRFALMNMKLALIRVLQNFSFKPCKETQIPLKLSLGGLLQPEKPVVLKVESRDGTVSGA
How it was run: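 P450-Glo luminescent assay, Luciferin-PPXE substrate. Compound was mixed with membranes containing recombinant human CYP3A4; controls were vehicle with membranes lacking CYP3A4. After 10 min preincubation at 37 °C, NADPH regeneration reagent was added and the mixture kept 15 min at 37 °C. Luciferin detection reagent stopped the reaction; after 20 min at room temperature, luminescence was read. Duplicates.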

HEK-293T [19] = experiment: Cytotoxicity against human HEK293T cells assessed as reduction in cell viability at 5 to 50 uM incubated for 24 hrs by XTT assay; assay type: cell-based; how it was run: as §4
[20] = Drug distribution in Candida glabrata 2001 assessed as subcellular compound distribution at 10 uM incubated for 60 mins by fluorescent imaging analysis; assay type: ADME; details: nakaseomyces glabratus, 1 h
How it was run: (§5)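 Yeast were grown overnight at 30 °C in YPD liquid, diluted 1:10, and grown 2 h at 30 °C to log phase. Fluorescent azole was added at 10 µM final and incubated 60 min in the dark. Cells were washed once in PBS and imaged on slides in bright field and fluorescence (ex 427 nm, em 510 nm).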

[21] = Drug distribution in Candida albicans SN152 assessed as subcellular compound distribution at 10 uM incubated for 60 mins by fluorescent imaging analysis; assay type: ADME; details: 1 h; how it was run: as §5

Structure (SMILES): C[C@@H](c1ncncc1F)[C@](O)(Cn1cncn1)c1ccc(F)cc1F [VORICONAZOLE]
- Activity (HEK-293T [1]): < 40%
- MIC [2]: 0.06 µg/mL (≈ 0.172 µM)
- MIC (Candida albicans [3]): 0.007 µg/mL (≈ 0.02 µM)
- MIC (Nakaseomyces glabratus [4]): 0.25 µg/mL (≈ 0.716 µM)
- MIC (Candida parapsilosis [5]): 0.015 µg/mL (≈ 0.0429 µM)
- cytotoxicity at 24 h, up to 50 µM [6]: < 40%
- MIC (Candida dubliniensis): 0.06 µg/mL (≈ 0.172 µM)
- MIC (Candida albicans [7]): 0.007 µg/mL (≈ 0.02 µM)
- MIC (Nakaseomyces glabratus [8]): 0.125 µg/mL (≈ 0.358 µM)
- MIC (Nakaseomyces glabratus [9]): 4 µg/mL (≈ 11.5 µM)
- inhibition zone (IZ) (Candida albicans [10]): Active
- MIC (Candida albicans [11]): 0.007 µg/mL (≈ 0.02 µM)
- MIC (Nakaseomyces glabratus [12]): 2 µg/mL (≈ 5.73 µM)
- MIC (Candida albicans [13]): 0.007 µg/mL (≈ 0.02 µM)
- inhibition zone (IZ) (Candida albicans [14]): inactive
- MIC (Nakaseomyces glabratus [15]): 0.5 µg/mL (≈ 1.43 µM)
- MIC (Candida parapsilosis [16]): 0.03 µg/mL (≈ 0.0859 µM)
- MIC (Candida albicans [17]): 0.007 µg/mL (≈ 0.02 µM)

Structure (SMILES): CCN(CC)c1ccc2cc(C(=O)NCC(O)(Cn3cncn3)c3ccc(Cl)cc3Cl)c(=O)oc2c1 (racemic)
- cytotoxicity at 24 h, up to 50 µM [18]: < 40%
- MIC [2]: 0.25 µg/mL (≈ 0.471 µM)
- MIC (Candida albicans [3]): 0.03 µg/mL (≈ 0.0566 µM)
- MIC (Nakaseomyces glabratus [4]): > 64 µg/mL
- MIC (Candida parapsilosis [5]): 0.06 µg/mL (≈ 0.113 µM)
- cytotoxicity at 24 h, up to 50 µM [6]: < 40%
- MIC (Candida dubliniensis): 0.5 µg/mL (≈ 0.943 µM)
- MIC (Candida albicans [7]): 0.03 µg/mL (≈ 0.0566 µM)
- MIC (Nakaseomyces glabratus [8]): 4 µg/mL (≈ 7.54 µM)
- MIC (Nakaseomyces glabratus [9]): > 64 µg/mL
- inhibition zone (IZ) (Candida albicans [10]): Active
- MIC (Candida albicans [11]): 0.06 µg/mL (≈ 0.113 µM)
- Activity (HepG2): Non-Toxic
- MIC (Nakaseomyces glabratus [12]): 16 µg/mL (≈ 30.2 µM)
- IC50 (Cytochrome P450 3A4): 0.351 µM
- MIC (Candida albicans [13]): 0.03 µg/mL (≈ 0.0566 µM)
- inhibition zone (IZ) (Candida albicans [14]): inactive
- MIC (Nakaseomyces glabratus [15]): 4 µg/mL (≈ 7.54 µM)
- MIC (Candida parapsilosis [16]): 0.5 µg/mL (≈ 0.943 µM)
- Activity (HEK-293T [19]): Non-Toxic
- MIC (Candida albicans [17]): 0.06 µg/mL (≈ 0.113 µM)

Structure (SMILES): CCN(CC)c1ccc2cc(C(=O)NCC(O)(Cn3ccnc3)c3ccc(F)cc3F)c(=O)oc2c1 (racemic)
- MIC [2]: 0.5 µg/mL (≈ 1.01 µM)
- MIC (Candida albicans [3]): 0.015 µg/mL (≈ 0.0302 µM)
- MIC (Nakaseomyces glabratus [4]): 4 µg/mL (≈ 8.06 µM)
- MIC (Candida parapsilosis [5]): 0.015 µg/mL (≈ 0.0302 µM)
- Drug uptake [20]: Active
- MIC (Candida dubliniensis): 0.5 µg/mL (≈ 1.01 µM)
- MIC (Candida albicans [7]): 0.06 µg/mL (≈ 0.121 µM)
- MIC (Nakaseomyces glabratus [8]): 2 µg/mL (≈ 4.03 µM)
- MIC (Nakaseomyces glabratus [9]): 32 µg/mL (≈ 64.4 µM)
- inhibition zone (IZ) (Candida albicans [10]): Active
- MIC (Candida albicans [11]): 0.06 µg/mL (≈ 0.121 µM)
- Drug uptake [21]: Active
- MIC (Nakaseomyces glabratus [12]): 8 µg/mL (≈ 16.1 µM)
- IC50 (Cytochrome P450 3A4): 1.31 µM
- MIC (Candida albicans [13]): 0.06 µg/mL (≈ 0.121 µM)
- inhibition zone (IZ) (Candida albicans [14]): Active
- MIC (Nakaseomyces glabratus [15]): 8 µg/mL (≈ 16.1 µM)
- MIC (Candida parapsilosis [16]): 0.125 µg/mL (≈ 0.252 µM)
- MIC (Candida albicans [17]): 0.125 µg/mL (≈ 0.252 µM)

Structure (SMILES): CCN(CC)c1ccc2cc(C(=O)NCC(O)(Cn3cncn3)c3ccc(F)cc3F)c(=O)oc2c1 (racemic)
- MIC [2]: 1 µg/mL (≈ 2.01 µM)
- MIC (Candida albicans [3]): 0.06 µg/mL (≈ 0.121 µM)
- MIC (Nakaseomyces glabratus [4]): > 64 µg/mL
- MIC (Candida parapsilosis [5]): 0.125 µg/mL (≈ 0.251 µM)
- Drug uptake [20]: Active
- MIC (Candida dubliniensis): 1 µg/mL (≈ 2.01 µM)
- MIC (Candida albicans [7]): 0.03 µg/mL (≈ 0.0603 µM)
- MIC (Nakaseomyces glabratus [8]): 8 µg/mL (≈ 16.1 µM)
- MIC (Nakaseomyces glabratus [9]): > 64 µg/mL
- inhibition zone (IZ) (Candida albicans [10]): Active
- MIC (Candida albicans [11]): 0.125 µg/mL (≈ 0.251 µM)
- Drug uptake [21]: Active
- MIC (Nakaseomyces glabratus [12]): 16 µg/mL (≈ 32.2 µM)
- IC50 (Cytochrome P450 3A4): 1.02 µM
- MIC (Candida albicans [13]): 0.06 µg/mL (≈ 0.121 µM)
- inhibition zone (IZ) (Candida albicans [14]): inactive
- MIC (Nakaseomyces glabratus [15]): 4 µg/mL (≈ 8.04 µM)
- MIC (Candida parapsilosis [16]): 1 µg/mL (≈ 2.01 µM)
- MIC (Candida albicans [17]): 0.125 µg/mL (≈ 0.251 µM)
